Values after ≈ are worked out from the molar mass of the structure shown. Active and inactive are the calls of the source. The rule behind the calls is not given here.
Key:
Aspergillus fumigatus [1] = test: Antifungal activity against Aspergillus fumigatus NRRL 6113 assessed as fungal growth inhibition by double dilution method; assay type: functional
Kodamaea ohmeri = test: Antifungal activity against Kodamaea ohmeri AR Bank # 396 assessed as fungal growth inhibition by double dilution method; assay type: functional
Method in brief: (§1)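 Broth microdilution after CLSI M27-A3/M38-A2 with minor changes. Single colony grown overnight in YPD at 35 °C, 200 rpm. Compound final range 0.06-31.3 µg/mL; incubated 48 h at 35 °C.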

[Candida] auris [2] = Antifungal activity against Candida auris AR Bank # 0384 assessed as fungal growth inhibition by double dilution method; assay type: functional; conditions: Candidozyma auris; method in brief: as §1
Aspergillus fumigatus [3] = test: Antifungal activity against Aspergillus fumigatus NRRL 163 assessed as fungal growth inhibition by double dilution method; assay type: functional
[Candida] auris [4] = Antifungal activity against Candida auris AR Bank # 388 assessed as fungal growth inhibition by double dilution method; assay type: functional; conditions: Candidozyma auris; method in brief: as §1
Aspergillus fumigatus [5] = test: Antifungal activity against Aspergillus fumigatus NRRL 5109 assessed as fungal growth inhibition by double dilution method; assay type: functional
[Candida] auris [6] = Antifungal activity against Candida auris AR Bank # 381 assessed as fungal growth inhibition by double dilution method; assay type: functional; conditions: Candidozyma auris; method in brief: as §1
Candida albicans [7] = test: Antifungal activity against itraconazole/fluconazole resistant Candida albicans ATCC 90819 assessed as fungal growth inhibition by double dilution method; assay type: functional
Method in brief: (§2)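 Broth microdilution after CLSI M27-A3/M38-A2 with minor modifications. A single colony was grown overnight in YPD at 35 °C with shaking at 200 rpm. Cells were mixed 1:1 with compound (final 0.06-31.3 µg/mL, from DMSO stocks) and incubated 48 h at 35 °C.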

Clavispora lusitaniae = test: Antifungal activity against Clavispora lusitaniae AR Bank # 398 assessed as fungal growth inhibition by double dilution method; assay type: functional; method in brief: as §1
Nakaseomyces glabratus [8] = test: Antifungal activity against Candida glabrata ATCC 2001 assessed as fungal growth inhibition by double dilution method; assay type: functional; method in brief: as §1
[Candida] haemuloni [9] = Antifungal activity against Candida haemulonii AR Bank # 395 assessed as fungal growth inhibition by double dilution method; assay type: functional; conditions: Candidozyma haemuli; method in brief: as §1
Aspergillus flavus = test: Antifungal activity against Aspergillus flavus ATCC MYA-3631 assessed as fungal growth inhibition by double dilution method; assay type: functional
Candida albicans [10] = test: Antifungal activity against itraconazole/fluconazole susceptible Candida albicans ATCC MYA-2310 assessed as fungal growth inhibition by double dilution method; assay type: functional; method in brief: as §2
Candida albicans [11] = test: Antibiofilm activity against Candida albicans ATCC 10231 assessed as reduction in biofilm production at 1.96 to 3.9 microg/ml by biofilm formation assay; assay type: functional, organism-based; conditions: dose 1.96-3.9 µg/ml
[Candida] auris [12] = Antifungal activity against Candida auris AR Bank # 387 assessed as fungal growth inhibition by double dilution method; assay type: functional; conditions: Candidozyma auris; method in brief: as §1
Candida albicans [13] = test: Antifungal activity against Candida albicans ATCC 64124 assessed as fungal growth inhibition by double dilution method; assay type: functional; method in brief: as §2
Aspergillus nidulans = test: Antifungal activity against Aspergillus nidulans ATCC 38163 assessed as fungal growth inhibition by double dilution method; assay type: functional
[Candida] auris [14] = Antifungal activity against Candida auris AR Bank # 384 assessed as fungal growth inhibition by double dilution method; assay type: functional; conditions: Candidozyma auris; method in brief: as §1
[Candida] auris [15] = Antifungal activity against Candida auris AR Bank # 383 assessed as fungal growth inhibition by double dilution method; assay type: functional; conditions: Candidozyma auris; method in brief: as §1
[Candida] auris [16] = Antifungal activity against Candida auris AR Bank # 386 assessed as fungal growth inhibition by double dilution method; assay type: functional; conditions: Candidozyma auris; method in brief: as §1
Pichia kudriavzevii [17] = test: Antifungal activity against Pichia kudriavzevii AR Bank # 397 assessed as fungal growth inhibition by double dilution method; assay type: functional; method in brief: as §1
Candida duobushaemulonii [18] = test: Antifungal activity against Candida duobushaemulonii AR Bank # 394 assessed as fungal growth inhibition by double dilution method; assay type: functional; conditions: Candidozyma duobushaemuli; method in brief: as §1
Candida albicans [19] = test: Antifungal activity against itraconazole/fluconazole resistant Candida albicans ATCC MYA-1003 assessed as fungal growth inhibition by double dilution method; assay type: functional; method in brief: as §2
Candida duobushaemulonii [20] = test: Antifungal activity against Candida duobushaemulonii AR Bank # 392 assessed as fungal growth inhibition by double dilution method; assay type: functional; conditions: Candidozyma duobushaemuli; method in brief: as §1
[Candida] auris [21] = Antifungal activity against Candida auris AR Bank # 0390 assessed as fungal growth inhibition by double dilution method; assay type: functional; conditions: Candidozyma auris; method in brief: as §1
Saccharomyces cerevisiae [22] = test: Antifungal activity against Saccharomyces cerevisiae AR Bank # 400 assessed as fungal growth inhibition by double dilution method; assay type: functional; method in brief: as §1
Pichia kudriavzevii [23] = test: Antifungal activity against Pichia kudriavzevii ATCC 6258 assessed as fungal growth inhibition by double dilution method; assay type: functional; method in brief: as §1
Saccharomyces cerevisiae [24] = test: Antifungal activity against Saccharomyces cerevisiae AR Bank # 399 assessed as fungal growth inhibition by double dilution method; assay type: functional; method in brief: as §1
Aspergillus terreus = test: Antifungal activity against Aspergillus terreus ATCC MYA-3633 assessed as fungal growth inhibition by double dilution method; assay type: functional
[Candida] auris [25] = Antifungal activity against Candida auris AR Bank # 389 assessed as fungal growth inhibition by double dilution method; assay type: functional; conditions: Candidozyma auris; method in brief: as §1
Nakaseomyces glabratus [26] = test: Antifungal activity against Candida glabrata ATCC 22019 assessed as fungal growth inhibition by double dilution method; assay type: functional; method in brief: as §1
Candida duobushaemulonii [27] = test: Antifungal activity against Candida duobushaemulonii AR Bank # 391 assessed as fungal growth inhibition by double dilution method; assay type: functional; conditions: Candidozyma duobushaemuli; method in brief: as §1
Candida albicans [28] = test: Antifungal activity against itraconazole/fluconazole resistant Candida albicans ATCC MYA-1237 assessed as fungal growth inhibition by double dilution method; assay type: functional; method in brief: as §2
Candida albicans [29] = test: Antifungal activity against itraconazole/fluconazole susceptible Candida albicans ATCC MYA-2876 assessed as fungal growth inhibition by double dilution method; assay type: functional; method in brief: as §2
Candida albicans [30] = test: Antifungal activity against Candida albicans ATCC 10231 assessed as fungal growth inhibition by double dilution method; assay type: functional; method in brief: as §1
[Candida] haemuloni [31] = Antifungal activity against Candida haemulonii AR Bank # 393 assessed as fungal growth inhibition by double dilution method; assay type: functional; conditions: Candidozyma haemuli; method in brief: as §1
[Candida] auris [32] = Antifungal activity against Candida auris AR Bank # 382 assessed as fungal growth inhibition by double dilution method; assay type: functional; conditions: Candidozyma auris; method in brief: as §1
[Candida] auris [33] = Antifungal activity against Candida auris AR Bank # 385 assessed as fungal growth inhibition by double dilution method; assay type: functional; conditions: Candidozyma auris; method in brief: as §1
Cryptococcus neoformans = test: Antifungal activity against Cryptococcus neoformans ATCC MYA-895 assessed as fungal growth inhibition by double dilution method; assay type: functional; method in brief: as §1
[Candida] auris [34] = Antifungal activity against Candida auris AR Bank # 390 assessed as fungal growth inhibition by double dilution method; assay type: functional; conditions: Candidozyma auris; method in brief: as §1

COc1cccc(NNC(=O)c2ccccn2)c1
MIC (Aspergillus fumigatus [1]): > 31.3 µg/mL
MIC (Kodamaea ohmeri): 0.49 µg/mL (≈ 2.01 µM)
MIC ([Candida] auris [2]): 0.98 µg/mL (≈ 4.03 µM)
MIC (Aspergillus fumigatus [3]): 7.8 µg/mL (≈ 32.1 µM)
MIC ([Candida] auris [4]): 3.9 µg/mL (≈ 16 µM)
MIC (Aspergillus fumigatus [5]): 3.9 µg/mL (≈ 16 µM)
MIC ([Candida] auris [6]): 3.9 µg/mL (≈ 16 µM)
MIC (Candida albicans [7]): 1.95 µg/mL (≈ 8.02 µM)
MIC (Clavispora lusitaniae): 1.95 µg/mL (≈ 8.02 µM)
MIC (Nakaseomyces glabratus [8]): 15.6 µg/mL (≈ 64.1 µM)
MIC ([Candida] haemuloni [9]): 0.49 µg/mL (≈ 2.01 µM)
MIC (Aspergillus flavus): > 31.3 µg/mL
MIC (Candida albicans [10]): 1.95 µg/mL (≈ 8.02 µM)
Activity (Candida albicans [11]): Active
MIC ([Candida] auris [12]): 0.49 µg/mL (≈ 2.01 µM)
MIC (Candida albicans [13]): 0.98 µg/mL (≈ 4.03 µM)
MIC (Aspergillus nidulans): 1.95 µg/mL (≈ 8.02 µM)
MIC ([Candida] auris [14]): 0.98 µg/mL (≈ 4.03 µM)
MIC ([Candida] auris [15]): 0.98 µg/mL (≈ 4.03 µM)
MIC ([Candida] auris [16]): 0.49 µg/mL (≈ 2.01 µM)
MIC (Pichia kudriavzevii [17]): 0.49 µg/mL (≈ 2.01 µM)
MIC (Candida duobushaemulonii [18]): 0.98 µg/mL (≈ 4.03 µM)
MIC (Candida albicans [19]): 0.98 µg/mL (≈ 4.03 µM)
MIC (Candida duobushaemulonii [20]): 1.95 µg/mL (≈ 8.02 µM)
MIC ([Candida] auris [21]): 0.98 µg/mL (≈ 4.03 µM)
MIC (Saccharomyces cerevisiae [22]): 7.8 µg/mL (≈ 32.1 µM)
MIC (Pichia kudriavzevii [23]): 0.49 µg/mL (≈ 2.01 µM)
MIC (Saccharomyces cerevisiae [24]): 7.8 µg/mL (≈ 32.1 µM)
MIC (Aspergillus terreus): 3.9 µg/mL (≈ 16 µM)
MIC ([Candida] auris [25]): 0.49 µg/mL (≈ 2.01 µM)
MIC (Nakaseomyces glabratus [26]): 3.9 µg/mL (≈ 16 µM)
MIC (Candida duobushaemulonii [27]): 1.95 µg/mL (≈ 8.02 µM)
MIC (Candida albicans [28]): 1.95 µg/mL (≈ 8.02 µM)
MIC (Candida albicans [29]): 0.98 µg/mL (≈ 4.03 µM)
MIC (Candida albicans [30]): 0.24 µg/mL (≈ 0.987 µM)
MIC ([Candida] haemuloni [31]): 0.49 µg/mL (≈ 2.01 µM)
MIC ([Candida] auris [32]): 0.98 µg/mL (≈ 4.03 µM)
MIC ([Candida] auris [33]): 3.9 µg/mL (≈ 16 µM)
MIC (Cryptococcus neoformans): 0.24 µg/mL (≈ 0.987 µM)
MIC ([Candida] auris [34]): 0.98 µg/mL (≈ 4.03 µM)

From ChEMBL document CHEMBL5329156, “Discovery and development of novel substituted monohydrazides as potent antifungal agents” (RSC Med Chem, 2023)
